Measurements published in ChEMBL document CHEMBL3259705, “Geranyl and neryl triazole bisphosphonates as inhibitors of geranylgeranyl diphosphate synthase” (Bioorg Med Chem, 2014).
Active and inactive are the calls of the source. The rule behind the calls is not given here.

Columns and labels:
[1] = biological target: Geranylgeranyl transferase type I (Homo sapiens, UniProt P49354+P53609); test: Inhibition of recombinant GGTase 1 (unknown origin) assessed as decrease in prenylated fluorescent peptides level using dansyl-GCVLS and GGPP as substrate after 1 hr by HPLC-fluorescence detection analysis
Outline: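 Reaction started by adding 12 nM recombinant GGTase I to pH 7.5 Tris buffer with DTT, 5 mM MgCl2, 50 µM ZnCl2, 10 mM KCl, 0.04% DDM, 10 µM GGPP and 7 µM dansyl-GCVLS. Incubated 1 h at 30 °C, then acid-acetonitrile quench. Prenylated peptide measured by HPLC with fluorescence. IC50 from concentration-response curves.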

[2] = biological target: Protein farnesyltransferase (Homo sapiens, UniProt P49354+P49356); test: Inhibition of recombinant FTase (unknown origin) assessed as decrease in prenylated fluorescent peptides level using dansyl-GCVLS and FPP as substrate after 1 hr by HPLC-fluorescence detection analysis; assay type: protein-complex assay
Outline: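 3 nM recombinant FTase started reaction in pH 7.5 Tris buffer with DTT, 10 mM MgCl2, 10 µM ZnCl2, 0.04% DDM, plus 10 µM FPP and 5 µM dansyl-GCVLS. Run 1 h at 30 °C, stopped with acetonitrile/5% HCl, centrifuged. Prenylated peptide quantified by HPLC-fluorescence. IC50 taken from concentration-response curves.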

[3] = biological target: T1, Geranylgeranyl pyrophosphate synthase (Homo sapiens, UniProt O95749); test: Inhibition of recombinant GGDPS (unknown origin) assessed as decrease in radiolabeld GGPP level using FPP and [14C]IPP as substrate treated with enzyme for 10 mins prior to substrate challenge for 30 mins by liquid scintillation counting analysis
T1 sequence (O95749 whole entry): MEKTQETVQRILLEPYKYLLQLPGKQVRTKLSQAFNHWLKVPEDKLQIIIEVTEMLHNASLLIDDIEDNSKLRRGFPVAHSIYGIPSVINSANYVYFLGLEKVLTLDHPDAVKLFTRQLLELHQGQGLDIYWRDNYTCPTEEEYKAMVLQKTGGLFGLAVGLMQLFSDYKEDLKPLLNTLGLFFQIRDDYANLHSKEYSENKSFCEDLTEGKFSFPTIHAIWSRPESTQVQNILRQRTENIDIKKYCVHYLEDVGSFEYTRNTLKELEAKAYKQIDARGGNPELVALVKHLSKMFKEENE
Outline: (§1)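 Enzyme (10 nM FDPS or 20 nM GGDPS) preincubated with compound 10 min at room temperature in 50 mM Tris-HCl pH 7.7, 20 mM MgCl2, 5 mM TCEP, 5 µg/mL BSA. Started with 10 µM GPP (FDPS) or 10 µM FPP (GGDPS) plus 10 µM [14C]-IPP; 37 °C, 30 min. Stopped with saturated NaCl, butanol-extracted, counted. IC50 from concentration-response curves.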

[4] = biological target: T2, Geranylgeranyl pyrophosphate synthase (Homo sapiens) (UniProt O95749); test: Inhibition of GGDPS in human RPMI-8226 cells assessed as disruption of Rab6 geranylgeranylation at 10 uM after 48 hrs by western blot analysis; assay type: cell-based
T2 sequence (whole entry): T1 sequence (O95749 whole entry)
Outline: (§2)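 RPMI-8226 human myeloma cells exposed 48 h to test agent. For Rap1a, RIPA whole-cell lysate probed with an antibody recognising only unmodified Rap1a, β-tubulin as loading control. Rab6 read from Triton X-114 aqueous versus detergent fractions, with β-tubulin for aqueous and calnexin for detergent loading. Equal protein by BCA, SDS-PAGE/immunoblot with ECL. Blots representative of two independent experiments.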

[5] = biological target: T3, Farnesyl pyrophosphate synthase (Homo sapiens) (UniProt P14324); test: Inhibition of FDPS in human RPMI-8226 cells assessed as disruption of Ras farnesylation after 48 hrs by western blot analysis; assay type: cell-based
T3 sequence (whole entry): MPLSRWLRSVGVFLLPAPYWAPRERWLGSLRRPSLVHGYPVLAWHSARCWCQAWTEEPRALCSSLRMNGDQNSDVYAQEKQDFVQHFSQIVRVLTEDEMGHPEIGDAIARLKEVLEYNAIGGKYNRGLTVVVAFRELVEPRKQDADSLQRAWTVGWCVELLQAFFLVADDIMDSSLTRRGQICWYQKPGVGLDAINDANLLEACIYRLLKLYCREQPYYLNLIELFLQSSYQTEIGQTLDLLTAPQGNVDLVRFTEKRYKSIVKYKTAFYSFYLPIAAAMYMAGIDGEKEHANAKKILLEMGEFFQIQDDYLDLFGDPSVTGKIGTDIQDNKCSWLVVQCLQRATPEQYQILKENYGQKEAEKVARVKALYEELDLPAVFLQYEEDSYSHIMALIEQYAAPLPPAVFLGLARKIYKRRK

[6] = biological target: T2, Geranylgeranyl pyrophosphate synthase (Homo sapiens); test: Inhibition of GGDPS in human RPMI-8226 cells assessed as disruption of Rap1a geranylgeranylation at 10 uM after 48 hrs by western blot analysis; assay type: cell-based; outline: as §2
[7] = biological target: T4, Farnesyl pyrophosphate synthase (Homo sapiens, UniProt P14324); test: Inhibition of recombinant FDPS (unknown origin) assessed as decrease in radiolabeld […] level using GPP and [14C]IPP as substrate treated with enzyme for 10 mins prior to substrate challenge for 30 mins by liquid scintillation counting analysis; outline: as §1
T4 sequence (P14324 whole entry): T3 sequence (whole entry)

[8] = Inhibition of recombinant GGTase 2 (unknown origin) using recombinant Rab1A and [3H]GGPP as substrate after 20 mins by liquid scintillation counting analysis in presence of recombinant REP-2; design: species or system Homo sapiens
Outline: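 30 nM recombinant GGTase II with 2 µM His-tagged Rab1A (E. coli-expressed, Ni-NTA purified) and 1 µM REP-2 in HEPES buffer with MgCl2, DTT, NP-40. Started with 5 µM [3H]-GGPP, 20 min at 37 °C, ended with HCl/EtOH. Filtered on P-81 paper, washed and scintillation counted. Tested up to 1 mM.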

[9] = biological target: T2, Geranylgeranyl pyrophosphate synthase (Homo sapiens); conditions: RPMI-8226, 10 uM
[10] = biological target: T2, Geranylgeranyl pyrophosphate synthase (Homo sapiens); conditions: RPMI-8226, 1 uM
[11] = biological target: T2, Geranylgeranyl pyrophosphate synthase (Homo sapiens); conditions: RPMI-8226, 1 uM; remark: listed apart in the source
[12] = biological target: T5, 3-hydroxy-3-methylglutaryl-coenzyme A reductase (Homo sapiens) (UniProt P04035); test: Inhibition of HMG-coA reductase in human RPMI-8226 cells assessed as disruption of Rap1a geranylgeranylation at 10 uM after 48 hrs by western blot analysis in presence of 1 mM mevalonate; assay type: cell-based
T5 sequence (whole entry): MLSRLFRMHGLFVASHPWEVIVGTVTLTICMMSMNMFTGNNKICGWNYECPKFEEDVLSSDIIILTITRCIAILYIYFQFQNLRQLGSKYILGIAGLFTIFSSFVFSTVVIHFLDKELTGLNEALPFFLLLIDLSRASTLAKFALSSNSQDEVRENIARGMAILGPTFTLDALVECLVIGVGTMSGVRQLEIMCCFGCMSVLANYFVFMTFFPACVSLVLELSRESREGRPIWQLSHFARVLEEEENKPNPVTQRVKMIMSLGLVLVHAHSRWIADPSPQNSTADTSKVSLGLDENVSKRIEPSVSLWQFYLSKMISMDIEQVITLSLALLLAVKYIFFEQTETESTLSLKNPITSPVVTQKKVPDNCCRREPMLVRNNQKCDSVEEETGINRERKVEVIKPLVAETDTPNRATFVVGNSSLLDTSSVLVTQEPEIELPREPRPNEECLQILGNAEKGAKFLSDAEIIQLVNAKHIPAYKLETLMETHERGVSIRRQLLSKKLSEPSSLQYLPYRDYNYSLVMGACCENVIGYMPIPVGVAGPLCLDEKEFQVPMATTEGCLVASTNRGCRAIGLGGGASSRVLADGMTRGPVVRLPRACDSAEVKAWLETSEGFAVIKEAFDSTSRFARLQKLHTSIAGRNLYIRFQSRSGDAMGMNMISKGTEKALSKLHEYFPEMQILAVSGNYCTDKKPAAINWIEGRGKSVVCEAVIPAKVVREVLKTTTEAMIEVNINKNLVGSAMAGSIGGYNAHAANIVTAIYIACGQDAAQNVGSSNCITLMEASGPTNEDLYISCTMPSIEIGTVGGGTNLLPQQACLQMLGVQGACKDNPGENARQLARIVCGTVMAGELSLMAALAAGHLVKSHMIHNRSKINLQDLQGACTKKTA
Outline: (§3)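 RPMI-8226 cells held 48 h with 10 µM inhibitor, with or without isoprenoid add-back (1 mM mevalonate, 10 µM FPP or 10 µM GGPP). RIPA whole-cell lysate immunoblotted with an antibody detecting only unmodified Rap1a, β-tubulin as loading control. Protein equalised by BCA. Two independent experiments.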

[13] = biological target: T5, 3-hydroxy-3-methylglutaryl-coenzyme A reductase (Homo sapiens); test: Inhibition of HMG-coA reductase in human RPMI-8226 cells assessed as disruption of Rap1a geranylgeranylation at 10 uM after 48 hrs by western blot analysis in presence of 10 uM GGPP; assay type: cell-based; outline: as §3
[14] = biological target: T5, 3-hydroxy-3-methylglutaryl-coenzyme A reductase (Homo sapiens); test: Inhibition of HMG-coA reductase in human RPMI-8226 cells assessed as disruption of Rap1a geranylgeranylation at 10 uM after 48 hrs by western blot analysis; assay type: cell-based; outline: as §3
[15] = biological target: T2, Geranylgeranyl pyrophosphate synthase (Homo sapiens); conditions: RPMI-8226, 1 uM; remark: listed apart in the source
[16] = biological target: T2, Geranylgeranyl pyrophosphate synthase (Homo sapiens); conditions: RPMI-8226, 10 uM; remark: listed apart in the source
[17] = biological target: T2, Geranylgeranyl pyrophosphate synthase (Homo sapiens); conditions: RPMI-8226, 10 uM; remark: listed apart in the source
[18] = biological target: T2, Geranylgeranyl pyrophosphate synthase (Homo sapiens); conditions: RPMI-8226, 10 uM; remark: listed apart in the source

inhibition [12]	inhibition [13]	inhibition [14]	Compound	IC50 [1] [µM]	IC50 [2] [µM]	IC50 [3] [µM]	disruption of Rab6 geranylgeranylation (active/not active) [4]	inhibition [5]	disruption of Rap1a geranylgeranylation (active/not active) [6]	IC50 [7] [µM]	IC50 [8] [µM]	inhibition [9]	inhibition [10]	inhibition [11]	inhibition [15]	inhibition [16]	inhibition [17]	inhibition [18]
			CC(C)=CCC[C@]1(C)O[C@@H]1Cn1cc(CC(P(=O)(O)O)P(=O)(O)O)nn1 (racemic)	300	340	17	inactive	inactive	inactive	47	> 1000							
			CC(C)=CCC/C(C)=C/Cn1cc(CC(P(=O)(O)O)P(=O)(O)O)nn1	340	> 500			inactive	Active	57	> 1000	inactive	inactive	inactive				
			CC(C)=CCC/C(C)=C/CC(C/C=C(\C)CCC=C(C)C)(P(=O)(O)O)P(=O)(O)O				Active	inactive	Active			Active						
inactive	inactive	Active	CC[C@H](C)C(=O)O[C@H]1C[C@@H](C)C=C2C=C[C@H](C)[C@H](CC[C@@H]3C[C@@H](O)CC(=O)O3)[C@H]21															
			CC(C)=CCCC(C)=CCn1cc(CC(P(=O)(O)O)P(=O)(O)O)nn1 (mixture of isomers)	200	500		Active	inactive	Active	84	> 1000	Active	Active	Active				
			CC(C)=CCC[C@@]1(C)O[C@@H]1Cn1cc(CC(P(=O)(O)O)P(=O)(O)O)nn1 (racemic)	500	400	23	inactive	inactive	inactive	33	> 1000							
			CC(C)=CCC/C(C)=C\Cn1cc(CC(P(=O)(O)O)P(=O)(O)O)nn1	500	400		Active	inactive	Active	79	> 1000	Active	Active	Active	Active	Active	Active	inactive
